{
  "source": "ChEMBL document CHEMBL1687713",
  "about": "(Antimicrob Agents Chemother, 2008)",
  "key": {"Staphylococcus aureus [1]": {"test_system": "Staphylococcus aureus", "test": "(§1) Antimicrobial activity against […] Staphylococcus aureus ATCC 29213 tissue cage Wistar rat infected model assessed as bacterial load reduction at 100 mg/kg/day, ip treated for 7 days measured 24 hrs after last dose (reference value: 6.8 +/-0.8 logCFU/ml) co-treated with 25 mg/kg rifampin, ip bid", "format": "functional"}, "[2]": {"test": "Cmax in Escherichia coli ATCC 35218 infected Wistar rat tissue cage fluid at 50 mg/kg/day, ip measured on day 4", "format": "ADME, organism-based, Interstitial fluid", "parameters": "dose 50 mg/kg/day, route intraperitoneal"}, "[3]": {"test": "Cmax in Escherichia coli ATCC 35218 infected Wistar rat tissue cage fluid at 100 mg/kg/day, ip measured on day 4", "format": "ADME, organism-based, Interstitial fluid", "parameters": "dose 100 mg/kg/day, route intraperitoneal"}, "[4]": {"test": "AUC in Escherichia coli ATCC 35218 infected Wistar rat serum at 100 mg/kg/day, ip measured on day 4", "format": "ADME, organism-based", "parameters": "route intraperitoneal"}, "Staphylococcus aureus [5]": {"test_system": "Staphylococcus aureus", "test": "as §1, with “14” for “7”, “7.2 +/- 0.6” for “6.8 +/-0.8”", "format": "functional"}, "[6]": {"test": "AUC in Escherichia coli ATCC 35218 infected Wistar rat tissue cage fluid at 100 mg/kg/day, ip measured on day 4", "format": "ADME, organism-based", "parameters": "route intraperitoneal"}, "[7]": {"test": "AUC in Escherichia coli ATCC 35218 infected Wistar rat tissue cage fluid at 50 mg/kg/day, ip measured on day 4", "format": "ADME, organism-based", "parameters": "route intraperitoneal"}, "Staphylococcus aureus [8]": {"test_system": "Staphylococcus aureus", "test": "(§2) Antimicrobial activity against […] Staphylococcus aureus ATCC 29213 coverslip Wistar rat infected model assessed as bacterial load reduction at 100 mg/kg/day, ip treated for 14 days measured 24 hrs after last dose (reference value: 5.4 +/- 1 logCFU/ml)", "format": "functional", "details": "route intraperitoneal"}, "Staphylococcus aureus [9]": {"test_system": "Staphylococcus aureus", "test": "Antimicrobial activity against […] Staphylococcus aureus ATCC 29213 tissue cage Wistar rat infected model assessed as bacterial load reduction at 100 mg/kg/day, ip treated for 7 days measured 24 hrs after last dose (reference value: 6.8 +/-0.8 logCFU/ml)", "format": "functional", "details": "route intraperitoneal"}, "Staphylococcus aureus [10]": {"test_system": "Staphylococcus aureus", "test": "as §1, with “50” for “100”", "format": "functional"}, "Staphylococcus aureus [11]": {"test_system": "Staphylococcus aureus", "test": "Antimicrobial activity against stationary phase culture of […] Staphylococcus aureus ATCC 29213 by macrodilution method", "format": "functional", "how_it_was_run": "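Macrodilution MIC and MBC. MIC: lowest concentration inhibiting macroscopic growth. MBC: lowest concentration killing 99.9% of the initial inoculum. Log-phase cultures were used, and MBC was also determined in stationary phase. Subcultures were streaked down the plate centre and left to dry before spreading, to avoid carryover.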"}, "Staphylococcus aureus [12]": {"test_system": "Staphylococcus aureus", "test": "Antimicrobial activity against […] Staphylococcus aureus ATCC 29213 at 2 times MIC in presence of rifampin", "format": "functional, organism-based", "how_it_was_run": "(§3)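 24-h killing curves in log phase using subinhibitory and clinically available concentrations, single drug or with rifampin. Bactericidal activity is a ≥3-log10 CFU/ml fall from the initial inoculum at 24 h.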"}, "Staphylococcus aureus [13]": {"test_system": "Staphylococcus aureus", "test": "Antimicrobial activity against methicillin-resistant Staphylococcus aureus ATCC 29213 tissue cage Wistar rat infected model assessed as bacterial load reduction at 50 mg/kg/day, ip treated for 7 days measured 24 hrs after last dose (reference value: 6.8 +/-0.8 logCFU/ml)", "format": "functional", "details": "route intraperitoneal"}, "Staphylococcus aureus [14]": {"test_system": "Staphylococcus aureus", "test": "Antimicrobial activity against […] Staphylococcus aureus ATCC 29213 tissue cage Wistar rat infected model assessed as bacterial load reduction at 100 mg/kg/day, ip treated for 14 days measured 24 hrs after last dose (reference value: 7.2 +/- 0.6 logCFU/ml)", "format": "functional", "details": "route intraperitoneal"}, "[15]": {"test": "AUC in Escherichia coli ATCC 35218 infected Wistar rat serum at 50 mg/kg/day, ip measured on day 4", "format": "ADME, organism-based", "parameters": "route intraperitoneal"}, "Staphylococcus aureus [16]": {"test_system": "Staphylococcus aureus", "test": "as §2, with “logCFU/ml) co-treated with 25 mg/kg rifampin, ip bid” for “logCFU/ml)”", "format": "functional"}, "Staphylococcus aureus [17]": {"test_system": "Staphylococcus aureus", "test": "Antimicrobial activity against […] Staphylococcus aureus ATCC 29213 tissue cage Wistar rat infected model assessed as bacterial load reduction at 25 mg/kg, ip bid treated for 7 days measured 24 hrs after last dose (reference value: 6.8 +/-0.8 logCFU/ml)", "format": "functional", "details": "route intraperitoneal"}, "Staphylococcus aureus [18]": {"test_system": "Staphylococcus aureus", "test": "Bactericidal activity against log phase culture of […] Staphylococcus aureus ATCC 29213 at 8 times MIC", "format": "functional, organism-based", "how_it_was_run": "as §3"}, "[19]": {"test": "Cmax in Staphylococcus epidermidis ATCC 27626 infected Wistar rat tissue cage fluid at 25 mg/kg, ip measured on day 4", "format": "ADME, organism-based", "parameters": "dose 25 mg/kg, route intraperitoneal"}, "[20]": {"test": "Ratio of AUC in Wistar rat tissue cage fluid to MIC for Staphylococcus epidermidis ATCC 27626 at 25 mg/kg, ip measured on day 4", "format": "functional", "details": "route intraperitoneal"}, "[21]": {"test": "AUC in Staphylococcus epidermidis ATCC 27626 infected Wistar rat tissue cage fluid at 25 mg/kg, ip measured on day 4", "format": "ADME, organism-based", "parameters": "dose 25 mg/kg, route intraperitoneal"}, "[22]": {"test": "AUC in Staphylococcus epidermidis ATCC 27626 infected Wistar rat serum at 25 mg/kg, ip measured on day 4", "format": "ADME, organism-based", "parameters": "dose 25 mg/kg, route intraperitoneal"}, "[23]": {"test": "Ratio of Cmax in Wistar rat tissue cage fluid to MIC for Staphylococcus epidermidis ATCC 27626 at 25 mg/kg, ip measured on day 4", "format": "functional", "details": "route intraperitoneal"}},
  "note": "The source made the active and inactive calls. The calls are words filed in the database; no cut-off is given here.",
  "data": [
    {"smiles": "C[C@H]1COc2c(N3CCN(C)CC3)c(F)cc3c(=O)c(C(=O)O)cn1c23.C[C@H]1COc2c(N3CCN(C)CC3)c(F)cc3c(=O)c(C(=O)O)cn1c23.O", "note": "[LEVOFLOXACIN]", "values": [
      {"measurement": "log10CFU/ml", "setting": "Staphylococcus aureus [1]", "value": 6.74},
      {"measurement": "Cmax", "setting": "[2]", "value": 6000, "unit": "ng/mL"},
      {"measurement": "Cmax", "setting": "[3]", "value": 12000, "unit": "ng/mL"},
      {"measurement": "AUC", "setting": "[4]", "value": 106, "unit": "µg·h/mL"},
      {"measurement": "log10CFU/ml", "setting": "Staphylococcus aureus [5]", "value": 3.37},
      {"measurement": "AUC", "setting": "[6]", "value": 117, "unit": "µg·h/mL"},
      {"measurement": "AUC", "setting": "[7]", "value": 68, "unit": "µg·h/mL"},
      {"measurement": "log10CFU/ml", "setting": "Staphylococcus aureus [8]", "value": 2.24},
      {"measurement": "log10CFU/ml", "setting": "Staphylococcus aureus [9]", "value": 6.74},
      {"measurement": "log10CFU/ml", "setting": "Staphylococcus aureus [10]", "value": 6.7},
      {"measurement": "MBC", "setting": "Staphylococcus aureus [11]", "value": "> 8", "unit": "µg/mL"},
      {"measurement": "inhibition", "setting": "Staphylococcus aureus [12]", "value": "inactive"},
      {"measurement": "log10CFU/ml", "setting": "Staphylococcus aureus [13]", "value": 6.4},
      {"measurement": "log10CFU/ml", "setting": "Staphylococcus aureus [14]", "value": 2.9},
      {"measurement": "AUC", "setting": "[15]", "value": 77, "unit": "µg·h/mL"},
      {"measurement": "log10CFU/ml", "setting": "Staphylococcus aureus [16]", "value": 3.36}
    ]},
    {"smiles": "CO[C@H]1/C=C/O[C@@]2(C)Oc3c(C)c(O)c4c(O)c(c(/C=N/N5CCN(C)CC5)c(O)c4c3C2=O)NC(=O)/C(C)=C\\C=C\\[C@H](C)[C@H](O)[C@@H](C)[C@@H](O)[C@@H](C)[C@H](OC(C)=O)[C@@H]1C", "note": "[RIFAMPIN]", "values": [
      {"measurement": "log10CFU/ml", "setting": "Staphylococcus aureus [17]", "value": 6.9},
      {"measurement": "Activity", "setting": "Staphylococcus aureus [18]", "value": "Active"},
      {"measurement": "Cmax", "setting": "[19]", "value": 6600, "unit": "ng/mL"},
      {"measurement": "Ratio", "setting": "[20]", "value": 20260},
      {"measurement": "AUC", "setting": "[21]", "value": 304, "unit": "µg·h/mL"},
      {"measurement": "MBC", "setting": "Staphylococcus aureus [11]", "value": 4, "unit": "µg/mL"},
      {"measurement": "AUC", "setting": "[22]", "value": 277, "unit": "µg·h/mL"},
      {"measurement": "Ratio", "setting": "[23]", "value": 440}
    ]}
  ]
}
